{"source": "ChEMBL document CHEMBL6103663", "about": "“Enhanced Cytotoxicity of [10]-Gingerol-Coumarin-Triazole Hybrid as a Theranostic Agent for Triple Negative Breast Cancer” (ACS Med Chem Lett, 2025)", "key": {"[1]": {"test_system": "MDA-MB-231", "experiment": "Cytotoxicity against human MDA-MB-231 cells measured after 48 hrs by MTT assay", "format": "functional, cell-based", "details": "MDA-MB-231, 48 h"}, "[2]": {"test_system": "MDA-MB-231", "experiment": "Cytotoxicity against human MDA-MB-231 cells measured after 24 hrs by resazurin dye based fluorescence assay", "format": "functional, cell-based", "details": "MDA-MB-231, 24 h", "procedure,_shortened": "(§1)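 MDA-MB-231 cells in Leibovitz-L15 with 10% FBS, 10^4 cells/well, were allowed to adhere for 24 h at 37 °C. They were then exposed to a halving serial dilution from 250 to 0.98 μM (DMSO ≤0.5% final). Next came 10% resazurin for 4 h at 37 °C, with fluorescence read at λex 540 and λem […] nm. Assays used six technical replicates across three experiments. Results were expressed as % cell death, and IC50 was taken from regression (four-parameter logistic).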"}, "[3]": {"test_system": "MDA-MB-231", "experiment": "Cytotoxicity against human MDA-MB-231 cells measured after 48 hrs by resazurin dye based fluorescence assay", "format": "functional, cell-based", "details": "MDA-MB-231, 48 h", "procedure,_shortened": "as §1"}, "[4]": {"experiment": "Drug internalization in human MDA-MB-231 cells assessed as uptake in cellular perimeter at 5 uM measured after 30 mins by CellMask Deep Red plasma membrane/MitoTracker Red FM/Hoechst staining based fluorescence microscopy", "format": "ADME, cell-based", "details": "mda-mb-231, 0.5 h", "procedure,_shortened": "(§2)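 Cells (1.9 × 10^4/well) adhered for 24 h and were then given 5 μM compound, in duplicate at 37 °C, alongside untreated controls. They were stained with CellMask Deep Red, MitoTracker Red FM and Hoechst for 30 min at RT, then fixed in 4% PFA. Epifluorescence high-content imaging at 40× used a FITC filter with 488 nm excitation. The untreated autofluorescence mean set the threshold, and green area per cell was quantified in μm2.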"}, "[5]": {"experiment": "Drug internalization in human MDA-MB-231 cells assessed as intracellular uptake at 5 uM measured after 30 mins by CellMask Deep Red plasma membrane/MitoTracker Red FM/Hoechst staining based fluorescence microscopy", "format": "ADME, cell-based", "details": "mda-mb-231, 0.5 h", "procedure,_shortened": "as §2"}, "[6]": {"experiment": "Drug internalization in human MDA-MB-231 cells assessed as increase in fluorescence at 5 uM measured after 30 mins by CellMask Deep Red plasma membrane/MitoTracker Red FM/Hoechst staining based fluorescence microscopy", "format": "ADME, cell-based", "details": "mda-mb-231, 0.5 h", "procedure,_shortened": "as §2"}, "[7]": {"experiment": "Drug internalization in human MDA-MB-231 cells assessed as increase in fluorescence at 5 uM measured after 1 hr by CellMask Deep Red plasma membrane/MitoTracker Red FM/Hoechst staining based fluorescence microscopy", "format": "ADME, cell-based", "details": "mda-mb-231, 1 h", "procedure,_shortened": "as §2"}, "[8]": {"experiment": "Drug internalization in human MDA-MB-231 cells assessed as appearance of diffuse layer of green fluorescence with small clusters inside the cell at 5 uM measured after 30 mins by DAPI/FITC/TxRed/Cy5 staining based confocal microscopy", "format": "ADME", "details": "mda-mb-231, 0.5 h", "procedure,_shortened": "(§3)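 Preparation was the same: 5 μM treatment at 37 °C in duplicate, then staining with CellMask Deep Red, MitoTracker Red FM and Hoechst, and 4% PFA fixation. Confocal Airyscan imaging at 40× used a 1 AU pinhole with gated channels: DAPI 410–508, FITC 493–571, TxRed 548–620 and Cy5 638–759 nm. Z-stacks gave orthogonal views, thresholded against untreated cells. Pearson's coefficient was calculated between the FITC and TxRed channels.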"}, "[9]": {"experiment": "Drug internalization in human MDA-MB-231 cells assessed as interaction with mitochondria at 5 uM measured after 30 mins by DAPI/FITC/TxRed/Cy5 staining based confocal microscopy", "format": "ADME", "details": "mda-mb-231, 0.5 h", "procedure,_shortened": "as §3"}, "[10]": {"experiment": "Drug internalization in human MDA-MB-231 cells assessed as appearance of small blebs colocalization with mitochondria at 5 uM measured after 1 hr by DAPI/FITC/TxRed/Cy5 staining based confocal microscopy", "format": "ADME", "details": "mda-mb-231, 1 h", "procedure,_shortened": "as §3"}, "[11]": {"experiment": "Drug internalization in human MDA-MB-231 cell mitochondria assessed as appearance of more clustered green fluorescence at 5 uM measured after 2 hrs by DAPI/FITC/TxRed/Cy5 staining based confocal microscopy", "format": "ADME", "details": "mda-mb-231, 2 h", "procedure,_shortened": "as §3"}, "[12]": {"experiment": "Drug internalization in human MDA-MB-231 cell mitochondria assessed as appearance of green fluorescence throughout the cell at 5 uM measured after 2 hrs by DAPI/FITC/TxRed/Cy5 staining based confocal microscopy", "format": "ADME", "details": "mda-mb-231, 2 h", "procedure,_shortened": "as §3"}, "[13]": {"experiment": "Potency index, ratio of Met10G IC50 to test compound IC50 for cytotoxicity against human MDA-MB-231 cells after 24 hrs", "format": "functional"}, "[14]": {"experiment": "Potency index, ratio of Met10G IC50 to test compound IC50 for cytotoxicity against human MDA-MB-231 cells after 48 hrs", "format": "functional"}}}
{"smiles": "CCCCCCCCC[C@H](O)CC(=O)CCc1ccc(O)c(OC)c1", "values": [{"measurement": "IC50", "setting": "[1]", "value": 12.1, "unit": "µM"}]}
{"smiles": "CCCCCCCCCC(O)CC(=O)CCc1ccc(OC)c(OC)c1", "note": "(stereo unspecified)", "values": [{"measurement": "IC50", "setting": "[2]", "value": 45.6, "unit": "µM"}, {"measurement": "IC50", "setting": "[3]", "value": 26.9, "unit": "µM"}, {"measurement": "Drug uptake", "setting": "[4]", "value": "Active"}, {"measurement": "Drug uptake", "setting": "[5]", "value": "Active"}, {"measurement": "Drug uptake", "setting": "[6]", "value": "Active"}, {"measurement": "Drug uptake", "setting": "[7]", "value": "Not_active"}, {"measurement": "Drug uptake", "setting": "[8]", "value": "Active"}, {"measurement": "Drug uptake", "setting": "[9]", "value": "Active"}, {"measurement": "Drug uptake", "setting": "[10]", "value": "Active"}, {"measurement": "Drug uptake", "setting": "[11]", "value": "Active"}, {"measurement": "Drug uptake", "setting": "[12]", "value": "Active"}]}
{"smiles": "COc1cc(Cl)ccc1OCCCCc1cn(CCCNC(=O)c2cc3ccc(O)cc3oc2=O)nn1", "values": [{"measurement": "IC50", "setting": "[2]", "value": 116, "unit": "µM"}, {"measurement": "IC50", "setting": "[3]", "value": 103, "unit": "µM"}, {"measurement": "Drug uptake", "setting": "[4]", "value": "Active"}, {"measurement": "Drug uptake", "setting": "[5]", "value": "Active"}, {"measurement": "Drug uptake", "setting": "[6]", "value": "Active"}, {"measurement": "Drug uptake", "setting": "[7]", "value": "Not_active"}, {"measurement": "Drug uptake", "setting": "[8]", "value": "Active"}, {"measurement": "Drug uptake", "setting": "[9]", "value": "Active"}, {"measurement": "Drug uptake", "setting": "[10]", "value": "Active"}, {"measurement": "Drug uptake", "setting": "[11]", "value": "Active"}, {"measurement": "Drug uptake", "setting": "[12]", "value": "Active"}]}
{"smiles": "CCCCCCCCC[C@H](O)CC(=O)CCc1ccc(OCCCCc2cn(CCCNC(=O)c3cc4ccc(O)cc4oc3=O)nn2)c(OC)c1", "values": [{"measurement": "IC50", "setting": "[2]", "value": 19.1, "unit": "µM"}, {"measurement": "IC50", "setting": "[3]", "value": 2.3, "unit": "µM"}, {"measurement": "Ratio IC50", "setting": "[13]", "value": 2}, {"measurement": "Ratio IC50", "setting": "[14]", "value": "<=10"}, {"measurement": "Drug uptake", "setting": "[4]", "value": "Active"}, {"measurement": "Drug uptake", "setting": "[5]", "value": "Active"}, {"measurement": "Drug uptake", "setting": "[6]", "value": "Active"}, {"measurement": "Drug uptake", "setting": "[7]", "value": "Active"}, {"measurement": "Drug uptake", "setting": "[8]", "value": "Active"}, {"measurement": "Drug uptake", "setting": "[9]", "value": "Active"}, {"measurement": "Drug uptake", "setting": "[10]", "value": "Active"}, {"measurement": "Drug uptake", "setting": "[11]", "value": "Active"}, {"measurement": "Drug uptake", "setting": "[12]", "value": "Active"}]}
